Assay [1] relates to Escherichia coli. Nature of the assay: Minimum inhibitory concentration against Escherichia coli TolC- mutant in presence of membrane permeablizing agent polymyxin B. It is filed as functional.
In assay [2] the target is T1, Beta-ketoacyl-[acyl-carrier-protein] synthase III (Haemophilus influenzae (strain ATCC 51907 / DSM 11121 / KW20 / Rd), UniProt P43711).
T1 sequence (P43711 whole entry): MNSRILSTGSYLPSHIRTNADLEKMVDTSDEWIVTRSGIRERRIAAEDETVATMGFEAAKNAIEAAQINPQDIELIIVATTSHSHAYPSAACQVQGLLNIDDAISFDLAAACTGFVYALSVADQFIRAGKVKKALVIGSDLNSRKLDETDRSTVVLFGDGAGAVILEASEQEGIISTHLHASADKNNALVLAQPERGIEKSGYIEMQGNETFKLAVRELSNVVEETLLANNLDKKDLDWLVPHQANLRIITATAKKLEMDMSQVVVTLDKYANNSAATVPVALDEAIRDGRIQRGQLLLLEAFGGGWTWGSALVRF
Nature of the assay: Inhibitory concentration against Haemophilus influenzae beta-Ketoacyl-acyl carrier protein synthase III. The essentials:
(§1)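 Coupled FabD/FabH radiometric assay with His-tagged or tagless FabH expressed in E. coli BL21(DE3). The mix held 100 mM sodium phosphate pH 7.0, 2 mM DTT, 1 mM MgCl₂, 12.5 µM E. coli holo-ACP, 10 nM FabD and 3-5 nM FabH. Malonyl-CoA was added for 1 min, then acetyl-CoA plus [³H]acetyl-CoA, NADH and NADPH for 19 min. TCA-precipitated protein was counted by liquid scintillation; DMSO ≤2% final.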

In assay [3] the target is T2, Beta-ketoacyl-[acyl-carrier-protein] synthase III (Staphylococcus aureus subsp. aureus Mu50, UniProt P68795).
T2 sequence (P68795 whole entry): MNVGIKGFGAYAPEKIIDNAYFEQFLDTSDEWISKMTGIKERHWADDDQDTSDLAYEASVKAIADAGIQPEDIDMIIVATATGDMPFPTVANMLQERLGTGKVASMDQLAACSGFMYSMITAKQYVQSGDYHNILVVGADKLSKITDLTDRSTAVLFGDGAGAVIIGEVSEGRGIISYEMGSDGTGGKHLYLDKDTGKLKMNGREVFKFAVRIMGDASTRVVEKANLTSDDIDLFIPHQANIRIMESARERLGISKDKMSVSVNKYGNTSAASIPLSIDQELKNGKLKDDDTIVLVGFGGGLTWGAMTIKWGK
Description: Inhibitory concentration against Staphylococcus aureus beta-Ketoacyl-acyl carrier protein synthase III. In short, it runs like this: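 Coupled FabD/FabH radiometric assay, 100 µL final, pH 7.0: 100 mM sodium phosphate, 2 mM DTT, 1 mM MgCl2, 12.5 µM E. coli holo-ACP, 10 nM FabD, 20 nM S. aureus FabH (His-tagged or tagless, expressed in E. coli BL21(DE3)). FabD started with malonyl-CoA for 1 min. Acetyl-CoA plus [3H]acetyl-CoA, NADH and NADPH then added; FabH reaction 19 min. Stopped with TCA; pellet counted by liquid scintillation. DMSO ≤2% final.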

For assay [4], the target named is T3, Beta-ketoacyl-[acyl-carrier-protein] synthase III (Enterococcus faecalis (strain ATCC 700802 / V583), UniProt Q820T1).
T3 sequence (Q820T1 whole entry): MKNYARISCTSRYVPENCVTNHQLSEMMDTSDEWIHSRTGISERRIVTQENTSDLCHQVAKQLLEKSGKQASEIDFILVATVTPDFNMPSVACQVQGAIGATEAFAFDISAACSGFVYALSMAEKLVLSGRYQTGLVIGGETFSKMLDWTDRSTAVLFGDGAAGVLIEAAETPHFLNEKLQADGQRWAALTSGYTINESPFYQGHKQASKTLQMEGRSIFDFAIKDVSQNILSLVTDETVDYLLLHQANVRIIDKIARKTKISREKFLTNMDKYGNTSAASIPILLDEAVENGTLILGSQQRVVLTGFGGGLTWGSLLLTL
Description: Inhibitory concentration against Enterococcus faecalis beta-Ketoacyl-acyl carrier protein synthase III. In short, it runs like this: as §1

Assay [5] deals with Streptococcus pneumoniae. Nature of the assay: Minimum inhibitory concentration against Streptococcus pneumonia ATCC 6301. Format: functional.
The nature of assay [6]: Minimum inhibitory concentration against Enterococcus faecalis VRE 583. Format: functional, Enterococcus faecalis V583.
The subject of assay [7] is Neisseria meningitidis. Description: Minimum inhibitory concentration against Neisseria meningitides MC58 in presence of membrane permeablizing agent polymyxin B. It is filed as functional.
Assay [8] concerns the target T4, Beta-ketoacyl-[acyl-carrier-protein] synthase III (Streptococcus pyogenes serotype M3 (strain ATCC BAA-595 / MGAS315), UniProt P0DB00).
T4 sequence (P0DB00 whole entry): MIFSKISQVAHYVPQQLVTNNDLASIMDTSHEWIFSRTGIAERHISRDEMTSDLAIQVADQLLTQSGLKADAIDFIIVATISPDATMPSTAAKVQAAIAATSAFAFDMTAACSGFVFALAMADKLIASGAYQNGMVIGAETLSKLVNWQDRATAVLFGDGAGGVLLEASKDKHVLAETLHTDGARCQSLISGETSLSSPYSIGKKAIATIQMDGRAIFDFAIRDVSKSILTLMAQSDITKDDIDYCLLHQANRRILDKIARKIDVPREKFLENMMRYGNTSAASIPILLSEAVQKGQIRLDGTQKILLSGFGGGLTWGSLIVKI
Nature of the assay: Inhibitory concentration against Streptococcus pyogenes beta-Ketoacyl-acyl carrier protein synthase III. In short, it runs like this:
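S. pyogenes FabH (10 nM, His-tagged or tagless, expressed in E. coli BL21(DE3)) was run in a coupled assay with 10 nM FabD, 12.5 µM holo-ACP, 100 mM sodium phosphate pH 7.0, 2 mM DTT and 1 mM MgCl₂. Malonyl-CoA was added for 1 min, then [³H]acetyl-CoA/acetyl-CoA with NADH and NADPH for 19 min. The reaction was stopped with cold TCA and the pellet read by scintillation. Inhibitor DMSO ≤2%.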

Assay [9] deals with Staphylococcus aureus. Description: Minimum inhibitory concentration against Staphylococcus aureus MRSA 703. It is filed as functional.
In assay [10] the test system is Streptococcus pyogenes. Nature of the assay: Minimum inhibitory concentration against Streptococcus pyogenes NZ131. It is filed as functional.

Values after ≈ are worked out from the molar mass of the structure shown.

What is called MIC is the least concentration at which growth counts as inhibited. Usually IC50 stands for the concentration that inhibits the measured activity by half. Higher therefore signals a need for much substance. For the molecule `O=C(Nc1cccc(O)c1C(=O)O)c1ccc(Br)c(Oc2ccccc2)c1`, the MIC was 2.8 µg/mL in [1]; 45 µg/mL (≈ 105 µM) in assay [5]; more than 45 µg/mL in assay [6]; 2.8 µg/mL in assay [7]; 45 µg/mL (≈ 105 µM) in assay [9]; 11.3 µg/mL (≈ 26.4 µM) in assay [10]. The IC50 in [2] stood at 20000 nM; in assay [3] it was 12300 nM; in assay [4], 62 nM; in assay [8], 34 nM.
As for `CS(=O)(=O)c1ccc(-c2ccc(C(=O)Nc3ccccc3C(=O)O)cc2Oc2ccccc2)cc1`, the minimum inhibitory concentration (MIC) is 5.6 µg/mL in assay [1]; 45 µg/mL (≈ 92.3 µM) in [5]; more than 45 µg/mL in [6]; 5.6 µg/mL in assay [7]; 45 µg/mL (≈ 92.3 µM) in assay [9]; 22 µg/mL (≈ 45.1 µM) in [10]. In addition, the IC50 in assay [2] was more than 100000 nM; in assay [3] it was 24000 nM; in assay [4] it was 28 nM; in [8] it was 3 nM.
On to `O=C(Nc1cccc(O)c1C(=O)O)c1ccc(-c2ccccc2)c(Oc2ccccc2)c1`, for which the MIC in [1] is 1.4 µg/mL; in assay [5], 22 µg/mL (≈ 51.7 µM); in assay [6] it was more than 45 µg/mL; in [7], 1.4 µg/mL; in assay [9], 22 µg/mL (≈ 51.7 µM); in assay [10] it was 5.6 µg/mL (≈ 13.2 µM). For the same molecule, the half-maximal inhibitory concentration (IC50) in assay [2] was 2400 nM; in assay [3], 3800 nM; in [4], 4 nM; in assay [8], 4 nM.

(Values after ChEMBL document CHEMBL1140263, “Structure-based design, synthesis, and study of potent inhibitors of beta-ketoacyl-acyl carrier protein synthase III as potential antimicrobial agents” (J Med Chem, 2005).)
